Tests used:
[1] = molecular target: T1, Metabotropic glutamate receptor 5 (Rattus norvegicus, UniProt P31424); assay: Allosteric modulation of mGluR5 in E17 rat neuronal cultures assessed as inhibition of (S)-3,5-dihydroxyphenylglycine-induced calcium level; assay type: functional
In short: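 Primary neocortical cultures from E17 rat embryos, grown at least 5 days, then loaded with the Ca2+ dye fluo-4/AM. Baseline and agonist-evoked fluorescence signals were recorded on a plate reader fluorometer.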

[2] = molecular target: T1, Metabotropic glutamate receptor 5; assay: Displacement of [3H]-M-MPEP from mGluR5 in rat cerebrocortical membranes; assay type: cell membranes, Membrane
In short: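 Displacement run in duplicate or triplicate, with curves of at least six concentrations. IC50 was converted to Ki by Cheng-Prusoff, using Kd from a Scatchard plot.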

[3] = molecular target: Metabotropic glutamate receptor 5 (Homo sapiens, UniProt P41594); assay: Binding affinity to human mGluR5
In short: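 Run in duplicate or triplicate, with concentration-displacement curves of at least six concentrations giving IC50. Ki derived by Cheng-Prusoff, using the radioligand Kd determined from a Scatchard plot.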

T1 sequence (P31424 whole entry): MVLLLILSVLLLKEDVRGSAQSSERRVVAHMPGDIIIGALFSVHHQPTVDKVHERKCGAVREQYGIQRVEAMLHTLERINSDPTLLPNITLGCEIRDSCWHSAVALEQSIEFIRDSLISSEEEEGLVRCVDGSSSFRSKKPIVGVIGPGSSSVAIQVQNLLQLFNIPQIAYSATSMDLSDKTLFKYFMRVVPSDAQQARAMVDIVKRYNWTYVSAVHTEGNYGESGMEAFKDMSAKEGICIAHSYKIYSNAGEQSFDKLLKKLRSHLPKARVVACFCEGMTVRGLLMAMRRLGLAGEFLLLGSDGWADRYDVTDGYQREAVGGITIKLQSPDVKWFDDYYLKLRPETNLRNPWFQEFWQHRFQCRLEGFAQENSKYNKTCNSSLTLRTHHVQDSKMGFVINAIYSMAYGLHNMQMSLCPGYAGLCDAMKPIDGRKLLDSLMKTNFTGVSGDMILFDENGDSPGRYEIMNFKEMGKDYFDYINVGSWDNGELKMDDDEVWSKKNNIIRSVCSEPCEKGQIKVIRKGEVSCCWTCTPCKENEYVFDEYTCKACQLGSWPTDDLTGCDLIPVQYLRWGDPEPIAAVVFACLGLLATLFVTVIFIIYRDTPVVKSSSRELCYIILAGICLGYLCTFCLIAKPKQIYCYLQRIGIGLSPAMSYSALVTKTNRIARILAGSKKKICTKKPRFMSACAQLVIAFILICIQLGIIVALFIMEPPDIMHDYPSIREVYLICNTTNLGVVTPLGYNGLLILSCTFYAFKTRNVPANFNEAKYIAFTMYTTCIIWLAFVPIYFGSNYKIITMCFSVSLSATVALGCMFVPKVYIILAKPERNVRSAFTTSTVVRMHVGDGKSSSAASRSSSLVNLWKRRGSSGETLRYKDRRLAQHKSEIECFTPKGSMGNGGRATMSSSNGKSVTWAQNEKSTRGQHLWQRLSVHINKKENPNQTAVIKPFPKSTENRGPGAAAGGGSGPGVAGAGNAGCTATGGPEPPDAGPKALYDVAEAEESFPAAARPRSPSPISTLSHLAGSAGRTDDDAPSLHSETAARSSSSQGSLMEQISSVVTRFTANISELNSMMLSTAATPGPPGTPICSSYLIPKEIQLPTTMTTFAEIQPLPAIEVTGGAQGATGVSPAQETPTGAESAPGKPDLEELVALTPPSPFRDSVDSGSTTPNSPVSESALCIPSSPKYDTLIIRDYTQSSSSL
Chain of Metabotropic glutamate receptor 5 (Homo sapiens, UniProt P41594) (P41594 whole entry): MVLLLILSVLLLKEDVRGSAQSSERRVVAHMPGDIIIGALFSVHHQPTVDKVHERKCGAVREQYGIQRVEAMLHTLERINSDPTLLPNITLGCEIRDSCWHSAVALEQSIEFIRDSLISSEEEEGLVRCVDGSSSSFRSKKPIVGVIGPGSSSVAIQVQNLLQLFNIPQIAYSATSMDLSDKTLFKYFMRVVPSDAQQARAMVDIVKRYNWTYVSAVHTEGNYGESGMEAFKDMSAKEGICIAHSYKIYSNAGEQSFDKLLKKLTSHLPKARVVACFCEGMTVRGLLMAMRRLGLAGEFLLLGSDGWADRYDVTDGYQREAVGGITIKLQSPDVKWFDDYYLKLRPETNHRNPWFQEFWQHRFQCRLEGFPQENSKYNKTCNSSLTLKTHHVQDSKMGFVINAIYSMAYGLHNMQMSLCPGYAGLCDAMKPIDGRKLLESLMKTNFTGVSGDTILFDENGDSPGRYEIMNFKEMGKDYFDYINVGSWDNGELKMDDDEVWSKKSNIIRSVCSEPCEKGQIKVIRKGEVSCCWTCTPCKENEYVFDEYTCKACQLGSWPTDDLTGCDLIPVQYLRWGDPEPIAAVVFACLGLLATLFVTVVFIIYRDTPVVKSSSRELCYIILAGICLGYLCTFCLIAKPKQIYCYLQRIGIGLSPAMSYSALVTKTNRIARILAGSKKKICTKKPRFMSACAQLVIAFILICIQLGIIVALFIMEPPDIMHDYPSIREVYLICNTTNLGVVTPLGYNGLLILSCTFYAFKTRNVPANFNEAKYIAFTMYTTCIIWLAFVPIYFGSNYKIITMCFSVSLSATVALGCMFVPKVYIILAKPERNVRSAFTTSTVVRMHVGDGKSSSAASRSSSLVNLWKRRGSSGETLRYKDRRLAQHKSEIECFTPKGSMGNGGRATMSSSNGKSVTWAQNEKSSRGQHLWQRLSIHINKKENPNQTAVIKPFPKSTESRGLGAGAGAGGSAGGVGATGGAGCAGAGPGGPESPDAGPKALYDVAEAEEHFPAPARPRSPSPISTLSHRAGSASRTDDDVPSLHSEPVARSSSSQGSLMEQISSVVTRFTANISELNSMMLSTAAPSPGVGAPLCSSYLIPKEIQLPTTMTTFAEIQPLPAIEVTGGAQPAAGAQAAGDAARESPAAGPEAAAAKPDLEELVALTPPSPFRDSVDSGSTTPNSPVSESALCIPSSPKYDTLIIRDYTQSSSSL

For `Cc1ccc(C(=O)N2CCCC2c2nc(-c3cccc(Cl)c3)no2)s1` (racemic), the IC50 [1] was 6610 nM and the Ki [2] was 123 nM.
`COc1cccc(-c2noc(C3CCCCN3C(=O)C3CCC3)n2)c1` (racemic) showed an IC50 [1] of 501 nM and a Ki [2] of 182 nM.
Molecule `Cc1ccc(C(=O)N2CSCC2c2nc(-c3cccc(Cl)c3)no2)s1` (racemic) has an IC50 [1] of 759 nM and a Ki [2] of 83.2 nM.
With `Cc1cccc(-n2nnc(C3CCCCN3C(=O)C3CCCC3)n2)c1` (racemic) the Ki [2] was 102 nM.
For `Cc1cccc(-c2noc(C3CCCN3C(=O)c3ccc(C)s3)n2)c1` (racemic), the IC50 [1] was 1000 nM and the Ki [2] was 145 nM.
`CN1CC(=O)N=C1NC(=O)Nc1cccc(Cl)c1` [FENOBAM ANHYDROUS] showed a Ki [3] of 6.76 nM.
`N#Cc1cccc(-n2nnc(C3CCCCN3C(=O)C3CCC3)n2)c1` (racemic) showed a Ki [2] of 229 nM.
Molecule `O=C(C1CCCC1)N1CCCCC1c1nnn(-c2cccc(Cl)c2)n1` (racemic) has an IC50 [1] of 295 nM and a Ki [2] of 87.1 nM.
`O=C(c1ccco1)N1CCCCC1c1nnn(-c2cccc(Cl)c2)n1` (racemic) was tested, and the Ki [2] was 126 nM.
In the case of `Cc1cccc(-n2nnc(C3CCCCN3C(=O)C3CCC3)n2)c1` (racemic), the IC50 [1] is reported as 224 nM and the Ki [2] is reported as 72.4 nM.
Work on `Cc1ccc(C(=O)N2CCCC2c2nnn(-c3cccc(Cl)c3)n2)s1` (racemic) yielded an IC50 [1] of 251 nM and a Ki [2] of 89.1 nM.
`N#Cc1cccc(-c2noc(C3CCCCN3C(=O)c3cccs3)n2)c1` (racemic) showed an IC50 [1] of 1740 nM and a Ki [2] of 200 nM.
`O=C(C1CCC1)N1CCCC[C@@H]1c1nnn(-c2cccc(Cl)c2)n1` gave a Ki [2] of 57.5 nM.
Work on `O=C(C1CCC1)N1CCCCC1c1nnn(-c2cccc(Cl)c2)n1` (racemic) yielded an IC50 [1] of 339 nM and a Ki [2] of 77.6 nM.
In the case of `O=C(c1ccc(Br)o1)N1CCCCC1c1nnn(-c2cccc(F)c2)n1` (racemic), the Ki [2] is reported as 457 nM.
For `O=C(c1cccs1)N1CCCC1c1nc(-c2cccc(Cl)c2)no1` (racemic), the IC50 [1] was 30200 nM and the Ki [2] was 195 nM.
For `COCC(=O)N1CCCC1c1nc(-c2cccc(C)c2)no1` (racemic), the IC50 [1] was 30200 nM and the Ki [2] was 186 nM.
`CC(C)C(=O)N1CCCCC1c1nnn(-c2cccc(Cl)c2)n1` (racemic) gave a Ki [2] of 138 nM.
Work on `Cc1ccc(C(=O)N2CCCC2c2nnn(-c3cccc(Cl)c3)n2)o1` (racemic) yielded a Ki [2] of 105 nM.
Molecule `O=C(C1CCC1)N1CCCC[C@H]1c1nnn(-c2cccc(Cl)c2)n1` has a Ki [2] of 741 nM.
For `Cc1cccc(-c2noc(C3CCCCN3C(=O)C3CCC3)n2)c1` (racemic), the IC50 [1] was 490 nM and the Ki [2] was 126 nM.
Work on `O=C(c1cccs1)N1CCCC(c2nnn(-c3cccc(Cl)c3)n2)C1` (racemic) yielded a Ki [2] of 316 nM.
Molecule `O=C(c1ccco1)N1CSCC1c1nc(-c2cccc(Cl)c2)no1` (racemic) has an IC50 [1] of 1050 nM and a Ki [2] of 195 nM.

From ChEMBL document CHEMBL1158608, “Hit-to-lead optimization of disubstituted oxadiazoles and tetrazoles as mGluR5 NAMs” (Bioorg Med Chem Lett, 2010)
